One molecule from ChEMBL document CHEMBL4706575, “Nonpeptidic quinazolinone derivatives as dual nucleotide-binding oligomerization domain-like receptor 1/2 antagonists for adjuvant cancer chemotherapy” (Eur J Med Chem, 2020) can be followed below.

The target in series [1] is T1, Nucleotide-binding oligomerization domain-containing protein 1 (Homo sapiens) (UniProt Q9Y239).
T1 sequence (whole entry): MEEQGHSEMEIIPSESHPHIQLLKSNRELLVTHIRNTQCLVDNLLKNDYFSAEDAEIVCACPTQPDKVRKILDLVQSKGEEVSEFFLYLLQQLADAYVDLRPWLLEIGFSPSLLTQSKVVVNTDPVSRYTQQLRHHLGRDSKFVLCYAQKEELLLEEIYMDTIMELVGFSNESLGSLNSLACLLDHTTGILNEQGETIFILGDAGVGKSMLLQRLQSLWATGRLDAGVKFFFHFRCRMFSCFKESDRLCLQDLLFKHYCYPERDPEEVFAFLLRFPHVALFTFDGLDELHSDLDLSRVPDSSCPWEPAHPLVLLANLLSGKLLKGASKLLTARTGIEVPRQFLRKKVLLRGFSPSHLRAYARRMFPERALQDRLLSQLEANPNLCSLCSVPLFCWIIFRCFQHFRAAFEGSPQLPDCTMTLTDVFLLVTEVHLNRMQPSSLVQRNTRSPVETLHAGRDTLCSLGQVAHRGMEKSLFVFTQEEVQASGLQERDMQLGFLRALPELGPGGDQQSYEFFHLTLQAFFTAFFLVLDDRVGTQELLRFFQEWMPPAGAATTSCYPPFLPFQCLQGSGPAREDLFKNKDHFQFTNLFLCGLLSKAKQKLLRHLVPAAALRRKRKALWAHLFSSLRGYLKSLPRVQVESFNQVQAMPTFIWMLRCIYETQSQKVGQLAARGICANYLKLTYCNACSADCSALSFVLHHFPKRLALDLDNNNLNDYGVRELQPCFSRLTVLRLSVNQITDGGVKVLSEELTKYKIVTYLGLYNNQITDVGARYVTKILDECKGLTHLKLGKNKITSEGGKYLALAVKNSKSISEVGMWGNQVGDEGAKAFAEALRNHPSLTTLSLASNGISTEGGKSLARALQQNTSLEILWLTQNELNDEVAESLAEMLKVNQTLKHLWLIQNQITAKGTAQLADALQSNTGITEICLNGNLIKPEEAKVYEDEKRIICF
Description: Antagonist activity at NOD1 in HEK-Blue hNOD1 cells assessed as inhibition of C12-iE-DAP-induced NFkappaB activation-mediated SEAP release at 5 uM preincubated for 3 hrs followed by C12-iE-DAP addition and measured after 20 hrs by spectrophotometric method relative to control. The class given is cell-based. Conditions: filed as antagonist, time 23.0 hrs.

In series [2] the target is T1, Nucleotide-binding oligomerization domain-containing protein 1 (Homo sapiens). Description: (§1) Antagonist activity at NOD1 in HEK-Blue hNOD1 cells assessed as inhibition of C12-iE-DAP-induced NFkappaB activation-mediated SEAP release preincubated for 3 hrs followed by C12-iE-DAP addition and measured after 20 hrs by spectrophotometric method. The class given is cell-based. Conditions: filed as antagonist, time 23.0 hrs.

Series [3] addresses T2, Nucleotide-binding oligomerization domain-containing protein 1 (Homo sapiens, UniProt Q9Y239).
T2 sequence (Q9Y239 whole entry): T1 sequence (whole entry)
The description is as §1. The class given is cell-based.

Series [4] is described as follows: Half life in mouse liver microsomes at 1.25 uM preincubated for 5 mins followed by NADPH generating system addition and measured for 120 mins by LC-MS/MS analysis. Type of series: ADME, Microsome. An outline of the steps: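 Mouse liver microsomes (1.25 mg/mL protein) in 100 mM phosphate pH 7.4 with 1.25 µM compound, preincubated 5 min at 37 °C. Reaction started with NADPH-generating system (1 mM NADP, 10 mM MgCl2, 10 mM G6P, 0.5 U/mL G6PDH). Sampled at 0–120 min, quenched with MeOH/ACN 1:1, analysed by LC-MS/MS.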
Background: Liver microsomes are a subcellular fraction often used to study metabolism.

Series [5] concerns the target T1, Nucleotide-binding oligomerization domain-containing protein 1 (Homo sapiens). Description: Antagonist activity at NOD1 in human THP-1 cells assessed as inhibition of C12-iE-DAP-induced increase in p65 phosphorylation at 1 to 10 uM preincubated for 1 hr followed by C12-iE-DAP addition and measured after 30 mins by Western blot analysis. The class given is cell-based. Conditions: filed as antagonist, dose 1-10 µM, time 1.5 hrs. In short, it runs like this:
(§2)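 Serum-starved THP-1 cells pretreated with compound (1.0 or 10 µM) or without for 1 h. Then C12-iE-DAP 500 ng/mL (NOD1) or MDP (NOD2) for 30 min. Lysed in cold whole-cell buffer. Western blot for IκBα and for total and phospho RIP2, IKKα/β, p65, JNK, p38 and ERK1/2. β-actin as loading control.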

The target is the same in series [6]. Description: Antagonist activity at NOD1 in human THP-1 cells assessed as inhibition of C12-iE-DAP-induced increase in p38 phosphorylation at 1 to 10 uM preincubated for 1 hr followed by C12-iE-DAP addition and measured after 30 mins by Western blot analysis. Conditions: filed as antagonist, dose 1-10 µM, time 1.5 hrs. The class given is cell-based. An outline of the steps: as §2

Series [7] has as its target T3, Nucleotide-binding oligomerization domain-containing protein 2 (Homo sapiens, UniProt Q9HC29). Description: Antagonist activity at NOD2 in human THP-1 cells assessed as inhibition of MDP-induced increase in IKKalpha/beta phosphorylation preincubated for 1 hr followed by MDP addition and measured after 30 mins by Western blot analysis. Type of series: cell-based. Conditions: filed as antagonist, dose 1-10 µM, time 1.5 hrs. In short, it runs like this: as §2

The target in series [8] is T3, Nucleotide-binding oligomerization domain-containing protein 2. Description: Antagonist activity at NOD2 in human THP-1 cells assessed as inhibition of MDP-induced increase in p65 phosphorylation preincubated for 1 hr followed by MDP addition and measured after 30 mins by Western blot analysis. Type of series: cell-based. To be noted: filed as antagonist, dose 1-10 µM, time 1.5 hrs. An outline of the steps:
as §2
(In general: Immunoblotting shows a protein as a band on a membrane.)

For series [9] the target is unchanged. Description: Antagonist activity at NOD2 in human THP-1 cells assessed as inhibition of MDP-induced increase in p38 phosphorylation preincubated for 1 hr followed by MDP addition and measured after 30 mins by Western blot analysis. Type of series: cell-based. To be noted: filed as antagonist, dose 1-10 µM, time 1.5 hrs. An outline of the steps:
as §2

For series [10] the target is unchanged. Description: Antagonist activity at NOD2 in human THP-1 cells assessed as inhibition of MDP-induced increase in JNK phosphorylation preincubated for 1 hr followed by MDP addition and measured after 30 mins by Western blot analysis. The class given is cell-based. To be noted: filed as antagonist, dose 1-10 µM, time 1.5 hrs. In short, it runs like this: as §2

Series [11] shares this target. The series is described as follows: Antagonist activity at NOD2 in human THP-1 cells assessed as inhibition of MDP-induced IkappaBalpha degradation preincubated for 1 hr followed by MDP addition and measured after 30 mins by Western blot analysis. Conditions: filed as antagonist, dose 1-10 µM, time 1.5 hrs. The class given is cell-based. An outline of the steps: as §2

In series [12] the target is T1, Nucleotide-binding oligomerization domain-containing protein 1 (Homo sapiens). Description: Antagonist activity at NOD1 in human THP-1 cells assessed as inhibition of C12-iE-DAP-induced TNFalpha mRNA expression preincubated for 1 hr followed by C12-iE-DAP addition and measured after 90 mins by qRT-PCR analysis. Type of series: cell-based. To be noted: filed as antagonist, dose 1-10 µM, time 150.0 min. An outline of the steps: (§3)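 THP-1 cells in RPMI-1640 with 10% FBS, treated with compound (1.0 or 10 µM) or vehicle for 1 h. Then stimulated 90 min with C12-iE-DAP 500 ng/mL (NOD1) or MDP (NOD2). IL-6, TNF-α and IL-8 mRNA measured by qRT-PCR. Mean ± SD, n = 6, two-tailed t-test.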

The target of series [13] is T3, Nucleotide-binding oligomerization domain-containing protein 2. Description: Antagonist activity at NOD2 in human THP-1 cells assessed as inhibition of MDP-induced IL6 mRNA expression preincubated for 1 hr followed by MDP addition and measured after 90 mins by qRT-PCR analysis. Type of series: cell-based. To be noted: filed as antagonist, dose 1-10 µM, time 150.0 min. An outline of the steps:
as §3
Background: In qPCR the cycle at which signal appears reflects the starting amount.

Series [14] shares this target. Description: Antagonist activity at NOD2 in human THP-1 cells assessed as inhibition of MDP-induced IL8 mRNA expression preincubated for 1 hr followed by MDP addition and measured after 90 mins by qRT-PCR analysis. The class given is cell-based. Conditions: filed as antagonist, dose 1-10 µM, time 150.0 min. In short, it runs like this:
as §3

Another series relates to B16-F10. Description: Potentiation of paclitaxel-induced antitumor activity against mouse B16-F10 cells implanted in C57BL/6 mouse assessed as tumor growth inhibition at 50 mg/kg, iv administered every other day for 15 days measured 24 hrs post last dose (reference value: 64.07%). The class given is functional. Conditions: 384 h, time 16 day, read-out: TGI.

The term inhibition denotes the change of the read-out against control, counted positive when it falls. A word on the IC50: it is the concentration needed to halve the response being measured. The term half-life denotes the time needed for the level to fall by half in the phase considered.

SMILES strings stand for the structures. The source made the active and inactive calls.

T3 sequence (Q9HC29 whole entry, the tested form may be a part): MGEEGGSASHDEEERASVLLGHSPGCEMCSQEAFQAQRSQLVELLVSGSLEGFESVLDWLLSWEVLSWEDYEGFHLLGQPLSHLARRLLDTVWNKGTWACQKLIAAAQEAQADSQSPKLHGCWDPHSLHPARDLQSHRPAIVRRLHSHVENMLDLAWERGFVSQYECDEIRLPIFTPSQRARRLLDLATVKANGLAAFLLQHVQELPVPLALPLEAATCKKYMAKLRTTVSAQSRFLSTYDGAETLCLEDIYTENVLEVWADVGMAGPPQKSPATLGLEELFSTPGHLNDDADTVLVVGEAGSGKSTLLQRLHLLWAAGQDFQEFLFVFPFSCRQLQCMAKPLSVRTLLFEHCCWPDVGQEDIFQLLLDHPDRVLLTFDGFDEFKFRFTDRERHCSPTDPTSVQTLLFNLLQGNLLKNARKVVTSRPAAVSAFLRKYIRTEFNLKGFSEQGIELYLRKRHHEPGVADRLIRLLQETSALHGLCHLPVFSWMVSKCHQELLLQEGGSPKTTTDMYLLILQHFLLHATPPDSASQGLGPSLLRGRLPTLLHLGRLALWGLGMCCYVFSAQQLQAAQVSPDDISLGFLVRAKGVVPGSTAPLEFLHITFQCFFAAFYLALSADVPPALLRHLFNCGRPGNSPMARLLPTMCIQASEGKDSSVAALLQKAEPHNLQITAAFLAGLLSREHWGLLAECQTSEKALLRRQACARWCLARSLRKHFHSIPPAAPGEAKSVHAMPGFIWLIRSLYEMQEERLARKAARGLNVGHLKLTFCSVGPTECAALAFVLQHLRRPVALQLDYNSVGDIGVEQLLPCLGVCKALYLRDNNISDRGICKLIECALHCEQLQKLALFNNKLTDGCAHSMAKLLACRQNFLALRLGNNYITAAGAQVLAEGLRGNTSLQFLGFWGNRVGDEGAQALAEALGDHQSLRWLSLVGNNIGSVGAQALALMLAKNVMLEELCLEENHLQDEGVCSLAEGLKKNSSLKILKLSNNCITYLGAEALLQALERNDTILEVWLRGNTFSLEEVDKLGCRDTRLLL

On to `O=C(NCCCOc1ccc(C(F)(F)F)cc1)c1cc2ncn(CC(=O)N3CCCC(F)(F)C3)c(=O)c2cc1-c1cccc(Cl)c1`, for which the inhibition in series [1] is 91.4%; in series [2] it was “Dose-dependent effect”; in series [7], “Dose-dependent effect”; in [8], “Dose-dependent effect”; in series [9], “Dose-dependent effect”; in series [10] it was “Dose-dependent effect”. Besides, the inhibition entry in [11], in [12], in series [13] and in series [14] was “Dose-dependent effect” throughout. Besides, the IC50 in [3] was found to be 1130 nM. The molecule also had a half-life at 1.25 µM in [4] of 1.13 h. Further, the inhibition result in [5] and in [6] was “Active” in each case. Further, in the series with B16-F10, the inhibition in vivo at 50 mg/kg came out at 85.5%.
